Reference: ChEMBL document CHEMBL2434893, “Synthesis, DNA binding and anti-leukemic activity of an aminoacyl nucleolipid” (Bioorg Med Chem Lett, 2013)
Active and inactive are the calls of the source. The rule behind the calls is not given here.

How the values were obtained:
SNB-19 = experiment: Cytotoxicity against human SNB19 cells assessed as cell growth at 10 uM after 48 hrs by SRB assay relative to control; type: functional; details: SNB-19, 48 h, read-out: Activity
Procedure, shortened: (§1)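 Single-dose (10 μM) screen run by the NCI Developmental Therapeutics Program on its 60 human cancer cell line panel. Viability was determined after 48 h incubation with the cells at 37 °C.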

SW-620 = experiment: Cytotoxicity against human SW620 cells assessed as cell growth at 10 uM after 48 hrs by SRB assay relative to control; type: functional; details: SW-620, 48 h, read-out: Activity; procedure, shortened: as §1
COLO 205 = experiment: Cytotoxicity against human COLO205 cells assessed as cell growth at 10 uM after 48 hrs by SRB assay relative to control; type: functional; details: COLO 205, 48 h, read-out: Activity
Procedure, shortened: (§2)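 NCI Developmental Therapeutics Program 60-cell-line screen at a single dose of 10 μM. Cells incubated with compound for 48 h at 37 °C before viability determination.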

NCI-H522 = experiment: Cytotoxicity against human NCI-H522 cells assessed as cell growth at 10 uM after 48 hrs by SRB assay relative to control; type: functional; details: NCI-H522, 48 h, read-out: Activity; procedure, shortened: as §2
NCI-H322M = experiment: Cytotoxicity against human NCI-H322M cells assessed as cell growth at 10 uM after 48 hrs by SRB assay relative to control; type: functional; details: read-out: Activity; procedure, shortened: as §2
NCI-H23 = experiment: Cytotoxicity against human NCI-H23 cells assessed as cell growth at 10 uM after 48 hrs by SRB assay relative to control; type: functional; details: NCI-H23, 48 h, read-out: Activity; procedure, shortened: as §2
NCI-H226 = experiment: Cytotoxicity against human NCI-H226 cells assessed as cell growth at 10 uM after 48 hrs by SRB assay relative to control; type: functional; details: NCI-H226, 48 h, read-out: Activity; procedure, shortened: as §2
SR = experiment: Cytotoxicity against human SR cells assessed as cell growth at 10 uM after 48 hrs by SRB assay relative to control; type: functional; details: read-out: Activity; procedure, shortened: as §1
RPMI-8226 = experiment: Cytotoxicity against human RPMI8226 cells assessed as cell growth at 10 uM after 48 hrs by SRB assay relative to control; type: functional; details: RPMI-8226, 48 h, read-out: Activity; procedure, shortened: as §2
K562 = experiment: Cytotoxicity against human K562 cells assessed as cell growth at 10 uM after 48 hrs by SRB assay relative to control; type: functional; details: K562, 48 h, read-out: Activity; procedure, shortened: as §2
[1] = Binding affinity to GRP78 duplex DNA (unknown origin) assessed as DNA-compound complex formation at 3.9 mM measured at 36 hrs by dynamic light scattering analysis relative to control
Procedure, shortened: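 DNA (1.1 μM), with or without ligand at 3.9 mM, incubated 36 h in phosphate buffer. Particle size then measured by dynamic light scattering against native DNA and ligand alone.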

[2] = Binding affinity to GRP78 duplex DNA (unknown origin) at 0.2 to 3.9 mM by CD spectrophotometric analysis
Procedure, shortened: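 CD spectra recorded on duplex DNA (1.1 μM) in phosphate buffer (140 mM KCl, 1 mM MgCl₂, 5 mM sodium phosphate, pH 7.2) titrated with ligand 0–3.9 mM. Samples prepared as for melting. Molar ellipticity followed at the 260–280 nm maximum and the 248 nm minimum.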

[3] = Binding affinity to GRP78 duplex DNA (unknown origin) assessed as change in duplex DNA hyperchromicity at 0.9 to 3.9 mM after 36 hrs by thermal denaturation assay
Procedure, shortened: (§3)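 Duplex DNA (1.1 μM) annealed from complementary strands in phosphate buffer (140 mM KCl, 1 mM MgCl₂, 5 mM sodium phosphate, pH 7.2), with ligand 0.2–3.9 mM. Melting followed as % hyperchromicity at 260 nm over 5–90 °C. Tm shift measured against native duplex.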

[4] = Binding affinity to GRP78 duplex DNA (unknown origin) assessed as change in melting temperature at 0.2 mM after 36 hrs by thermal denaturation assay; procedure, shortened: as §3
[5] = Binding affinity to GRP78 duplex DNA (unknown origin) after 36 hrs by gel shift mobility assay
Procedure, shortened: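 Complementary strands (0.57 μM) annealed in 30% sucrose in TAE buffer (89 mM Tris/acetate, 2.5 mM EDTA, […]), incubated 36 h at 37 °C with ligand at 0, 5, 25, 50, 100 equiv per DNA phosphate (0, 0.2, 0.9, 1.9, 3.9 mM). Run on 24% native PAGE. DNA bands visualized by UV-shadowing at 260 nm. K_D taken from the duplex band ratio with versus without ligand.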

T47D = experiment: Cytotoxicity against human T47D cells assessed as cell growth at 10 uM after 48 hrs by SRB assay relative to control; type: functional; details: read-out: Activity; procedure, shortened: as §1
BT-549 = experiment: Cytotoxicity against human BT549 cells assessed as cell growth at 10 uM after 48 hrs by SRB assay relative to control; type: functional; details: BT-549, 48 h, read-out: Activity; procedure, shortened: as §2
Hs-578T = experiment: Cytotoxicity against human Hs578T cells assessed as cell growth at 10 uM after 48 hrs by SRB assay relative to control; type: functional; details: read-out: Activity; procedure, shortened: as §2
MCF7 = experiment: Cytotoxicity against human MCF7 cells assessed as cell growth at 10 uM after 48 hrs by SRB assay relative to control; type: functional; details: MCF7, 48 h, read-out: Activity; procedure, shortened: as §2
PC-3 = experiment: Cytotoxicity against human PC3 cells assessed as cell growth at 10 uM after 48 hrs by SRB assay relative to control; type: functional; details: PC-3, 48 h, read-out: Activity; procedure, shortened: as §2
RXF 393 = experiment: Cytotoxicity against human RXF393 cells assessed as cell growth at 10 uM after 48 hrs by SRB assay relative to control; type: functional; details: RXF 393, 48 h, read-out: Activity; procedure, shortened: as §2
CAKI-1 = experiment: Cytotoxicity against human Caki1 cells assessed as cell growth at 10 uM after 48 hrs by SRB assay relative to control; type: functional; details: CAKI-1, 48 h, read-out: Activity; procedure, shortened: as §2
A498 = experiment: Cytotoxicity against human A498 cells assessed as cell growth at 10 uM after 48 hrs by SRB assay relative to control; type: functional; details: A498, 48 h, read-out: Activity; procedure, shortened: as §2
SK-OV-3 = experiment: Cytotoxicity against human SKOV3 cells assessed as cell growth at 10 uM after 48 hrs by SRB assay relative to control; type: functional; details: SK-OV-3, 48 h, read-out: Activity; procedure, shortened: as §1
[6] = Cytotoxicity against human NCI-ADR-RES cells assessed as cell growth at 10 uM after 48 hrs by SRB assay relative to control; type: functional; details: read-out: Activity; procedure, shortened: as §2
OVCAR-4 = experiment: Cytotoxicity against human OVCAR4 cells assessed as cell growth at 10 uM after 48 hrs by SRB assay relative to control; type: functional; details: OVCAR-4, 48 h, read-out: Activity; procedure, shortened: as §2
IGROV-1 = experiment: Cytotoxicity against human IGROV1 cells assessed as cell growth at 10 uM after 48 hrs by SRB assay relative to control; type: functional; details: IGROV-1, 48 h, read-out: Activity; procedure, shortened: as §2
MDA-MB-435 = experiment: Cytotoxicity against human MDA-MB-435 cells assessed as cell growth at 10 uM after 48 hrs by SRB assay relative to control; type: functional; details: MDA-MB-435, 48 h, read-out: Activity; procedure, shortened: as §2
Malme-3M = experiment: Cytotoxicity against human MALME-3M cells assessed as cell growth at 10 uM after 48 hrs by SRB assay relative to control; type: functional; details: read-out: Activity; procedure, shortened: as §2

## CCCCCCCCCCCCCCCC(=O)O[C@@H]1[C@H](OC(=O)CCCCCCCCCCCCCCC)[C@@H](C(=O)N[C@@H](CCCCN)C(=O)OC)O[C@H]1n1cnc2c(=O)[nH]c(NC(=O)C(C)C)nc21.Cl
SNB-19
  growth at 10 µM: 93.5%
SW-620
  growth at 10 µM: 104%
COLO 205
  growth at 10 µM: 101%
NCI-H522
  growth at 10 µM: 84.4%
NCI-H322M
  growth at 10 µM: 89.6%
NCI-H23
  growth at 10 µM: 97.8%
NCI-H226
  growth at 10 µM: 102%
SR
  growth at 10 µM: 9.69%
RPMI-8226
  growth at 10 µM: 92.5%
K562
  growth at 10 µM: 82.9%
[1]
  fold change (FC): > 2
[2]
  Activity: Active
[3]
  Activity: Active
[4]
  ΔTm: 4 °C
[5]
  Kd: 700 µM
T47D
  growth at 10 µM: 88.2%
BT-549
  growth at 10 µM: 105%
Hs-578T
  growth at 10 µM: 107%
MCF7
  growth at 10 µM: 96.4%
PC-3
  growth at 10 µM: 103%
RXF 393
  growth at 10 µM: 105%
CAKI-1
  growth at 10 µM: 94%
A498
  growth at 10 µM: 98.1%
SK-OV-3
  growth at 10 µM: 99.4%
[6]
  growth at 10 µM: 102%
OVCAR-4
  growth at 10 µM: 120%
IGROV-1
  growth at 10 µM: 91.8%
MDA-MB-435
  growth at 10 µM: 99.7%
Malme-3M
  growth at 10 µM: 98.5%
